Published values from different studies.
Target: Serine/threonine-protein kinase TBK1 (TBK1, Homo sapiens, UniProt Q9UHD2)
Observed: enzyme activity
Mode: inhibitor
Sequence (Q9UHD2 1-729, as in one of the studies): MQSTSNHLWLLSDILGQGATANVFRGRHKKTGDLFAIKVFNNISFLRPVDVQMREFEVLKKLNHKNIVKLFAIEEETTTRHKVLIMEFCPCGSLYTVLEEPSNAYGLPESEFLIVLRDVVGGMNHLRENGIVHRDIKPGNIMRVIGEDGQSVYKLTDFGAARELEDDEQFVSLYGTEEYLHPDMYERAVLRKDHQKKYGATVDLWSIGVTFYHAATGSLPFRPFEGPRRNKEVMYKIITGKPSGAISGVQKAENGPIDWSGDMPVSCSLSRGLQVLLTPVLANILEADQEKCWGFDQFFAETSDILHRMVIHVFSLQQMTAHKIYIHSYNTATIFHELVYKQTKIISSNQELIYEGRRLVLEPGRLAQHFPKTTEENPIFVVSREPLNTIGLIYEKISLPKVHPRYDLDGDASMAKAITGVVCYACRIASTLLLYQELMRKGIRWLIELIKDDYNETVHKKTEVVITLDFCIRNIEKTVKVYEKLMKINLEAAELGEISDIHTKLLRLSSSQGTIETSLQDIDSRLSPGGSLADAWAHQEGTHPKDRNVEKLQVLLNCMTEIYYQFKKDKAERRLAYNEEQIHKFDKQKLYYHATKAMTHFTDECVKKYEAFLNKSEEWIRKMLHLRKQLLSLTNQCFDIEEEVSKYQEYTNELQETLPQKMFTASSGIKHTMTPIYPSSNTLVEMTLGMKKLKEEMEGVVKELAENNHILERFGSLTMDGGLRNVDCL

CC(C)(C)C(=O)c1sc(NC2CCCCC2)nc1N
remaining activity (10 µM): 95%

NS(=O)(=O)c1ccc(CNc2nc(Nc3cccc(CN4CCOCC4)c3)ncc2Br)cc1
remaining activity (radiometric; 1 µM): 4%

COc1cc(Nc2cnc(C#N)c(O[C@H](C)CN(C)C)n2)ncc1-c1cnn(C)c1
remaining activity (radiometric; 1 µM): 71%

Brc1cnc(Nc2cccc(CN3CCOCC3)c2)nc1NCCc1c[nH]cn1
remaining activity (radiometric; 1 µM): 21%

Cn1c(=O)n(-c2ccc(C(C)(C)C#N)cc2)c2c3cc(-c4cnc5ccccc5c4)ccc3ncc21
remaining activity (10 µM): 107%

CC(C)(O)[C@H]1CC[C@H](Nc2ccc3ncc(-c4cccc(C(F)(F)F)c4)n3n2)CC1
remaining activity (1 µM): 102%

c1cc(CN2CCOCC2)cc(Nc2ncc(C3CC3)c(NCCc3c[nH]cn3)n2)c1
remaining activity (radiometric; 1 µM): 43%

Nc1nc(NC2CCCCC2)sc1C(=O)c1ccccc1
remaining activity (10 µM): 88%

O=C(Nc1cnn(-c2csc(C(=O)NC3COC3)c2)c1)Nc1c(F)cccc1Cl
remaining activity (5 µM): 98.8%

Cc1nn(CC(F)(F)F)cc1Nc1nccc(NCc2ccc(S(N)(=O)=O)cc2)n1
remaining activity (radiometric; 1 µM): 49%

CC(C)(C)c1nc(-c2cccc(NS(=O)(=O)c3c(F)cccc3F)c2F)c(-c2ccnc(N)n2)s1
remaining activity (radiometric; 1 µM): 88%

FC(F)c1nc2ccccc2n1-c1nc(N2CCOCC2)nc(N2CCOCC2)n1
remaining activity (10 µM): 102%
